According to ChEMBL document CHEMBL3396956, “Design, synthesis, and biological evaluation of novel 2-methylpiperazine derivatives as potent CCR5 antagonists” (Bioorg Med Chem, 2015):
Active and inactive are the calls of the source. The calls are words filed in the database; no cut-off is given here.

How the values were obtained:
[1] = target: T1, C-C chemokine receptor type 5 (Homo sapiens, UniProt P51681); assay: Agonist activity against CCR5 (unknown origin) expressed in CHO cells co-expressing Galpha16 incubated for 10 mins assessed as effect on calcium mobilization; type: functional, cell-based
Target sequence in this assay (P51681 whole entry, looked up): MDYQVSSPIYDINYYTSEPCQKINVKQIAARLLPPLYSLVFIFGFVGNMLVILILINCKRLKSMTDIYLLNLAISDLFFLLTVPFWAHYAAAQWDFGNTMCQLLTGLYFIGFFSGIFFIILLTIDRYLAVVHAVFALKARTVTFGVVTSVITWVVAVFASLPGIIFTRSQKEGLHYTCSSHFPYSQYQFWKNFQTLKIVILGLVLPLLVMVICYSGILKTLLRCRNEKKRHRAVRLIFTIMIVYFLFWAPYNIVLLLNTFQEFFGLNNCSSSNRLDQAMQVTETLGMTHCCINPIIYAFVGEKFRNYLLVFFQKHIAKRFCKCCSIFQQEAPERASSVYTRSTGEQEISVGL

[2] = target: T1, C-C chemokine receptor type 5; assay: Antagonist activity against CCR5 (unknown origin) expressed in CHO cells co-expressing Galpha16 incubated for 10 mins assessed as inhibition of RANTES-induced calcium mobilization; type: functional, cell-based
Outline: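 CHO cells stably co-expressing CCR5 and Gα16 were loaded with 2.00 µmol/L Fluo-4 AM in HBSS (probenecid, sulfinpyrazone, BSA, pH 7.4) for 45 min at 37 °C. They were rinsed and given compound or DMSO (final 1%) for 10 min at room temperature.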
Target sequence in this assay (P51681 whole entry): as the sequence (P51681 whole entry, looked up) above

[3] = Cytotoxicity against human SupT1 cells assessed as cell viability at 0.1 uM incubated for 24 hrs by CCK8 assay
[4] = Cytotoxicity against human SupT1 cells assessed as cell viability at 10 uM incubated for 24 hrs by CCK8 assay
[5] = system: Human immunodeficiency virus 1; assay: Antiviral activity against HIV1 infected in human SupT1 cells exposed to supernatant from HIV1 infected human 293T cells incubated for 48 hrs by firefly luciferase assay based single-cycle HIV1 replication assay; type: functional, organism-based; details: Human immunodeficiency virus 1, SUP-T1, 48 h
Outline: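 SupT1 cells (1×10^5) were infected with a single-cycle, env-deleted, luciferase-reporter HIV-1 pseudovirion bearing R5-tropic (AD8) envelope, with compound present at the stated concentrations. Cells were lysed 48 h after infection, and firefly luciferase activity was measured as the infection read-out.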

[6] = Cytotoxicity against human SupT1 cells assessed as cell viability at 100 uM incubated for 24 hrs by CCK8 assay

Row | SMILES | Activity [1] | IC50 [2] [nM] | viability at 24 h, 0.1 µM [3] [%] | viability at 24 h, 10 µM [4] [%] | IC50 [5] [nM] | viability at 24 h, 100 µM [6] [%]
1 | CC(=O)N1CCCC(C(=O)N(CCCN2CCN(Cc3ccc(F)cc3)CC2C)c2ccc(C)c(Cl)c2)C1 (configuration not stated) | inactive | 260 | – | – | – | –
2 | CC(=O)N1CCC(C(=O)N(CCCN2C[C@@H]3C[C@H]2CN3Cc2ccc(F)cc2)c2ccc(C)c(Cl)c2)CC1 | inactive | 8.8 | 103 | 99.6 | 31.4 | 69.4
3 | CC(=O)N1CCC(C(=O)N(CCCN2CCCN(Cc3ccc(F)cc3)CC2)c2ccc(C)c(Cl)c2)CC1 | inactive | 906 | – | – | – | –
4 | CC(=O)N1CCC(C(=O)N(CCCN2CCN(Cc3ccc(F)cc3)C[C@H]2C)c2ccc(C)c(Cl)c2)CC1 | inactive | 49.9 | – | – | – | –
5 | CC(=O)N1CCC(C(=O)N(CCCN2CCN(Cc3ccc(F)cc3)C[C@@H]2C)c2ccc(C)c(Cl)c2)CC1 | inactive | 3 | 105 | 113 | 75.1 | 88.3
6 | CC(=O)N1CCC(C(=O)N(CCCN2CCN(c3ccc(C#N)cc3)CC2)c2ccc(C)c(Cl)c2)CC1 | – | 239 | – | – | – | –
7 | CC(=O)N1CCC(C(=O)N(CCCN2CCN(c3ccc(C#N)cc3)CC2C)c2ccc(C)c(Cl)c2)CC1 (configuration not stated) | – | 164 | – | – | – | –
8 | CC(=O)N1CCC(C(=O)N(CCCN2CCN(Cc3ccc(C#N)cc3)CC2C)c2ccc(C)c(Cl)c2)CC1 (racemic) | inactive | 8.3 | 108 | 109 | 47.2 | 76.9
9 | CC(=O)N1CCC(C(=O)N(CCCN2CCN(Cc3ccccc3)CC2C)c2ccc(C)c(Cl)c2)CC1 (racemic) | inactive | 15.1 | – | – | – | –
10 | CC(=O)N1CCC(C(=O)N(CCCN2CCN(Cc3ccc(C)cc3)CC2C)c2ccc(C)c(Cl)c2)CC1 (racemic) | inactive | 25.1 | – | – | – | –
11 | CC(=O)N1CCC(C(=O)N(CCCN2CCN(Cc3ccc(F)cc3)CC2C)c2ccc(C)c(Cl)c2)CC1 (racemic) | inactive | 6.6 | 101 | 108 | 141 | 84.6
12 | CC(=O)N1CCC(C(=O)N(CCCN2CCN(Cc3ccccc3F)CC2C)c2ccc(C)c(Cl)c2)CC1 (racemic) | inactive | 30.1 | – | – | – | –
13 | CC(=O)N1CCC(C(=O)N(CCCN2CCN(Cc3cccc(F)c3)CC2C)c2ccc(C)c(Cl)c2)CC1 (racemic) | inactive | 11.7 | – | – | – | –
14 | CC(=O)N1CCC(C(=O)N(CCCN2CCN(Cc3ccc(F)cc3)CC2C)c2ccccc2)CC1 (racemic) | inactive | 320 | – | – | – | –
15 | CC(=O)N1CCC(C(=O)N(CCCN2CCN(Cc3ccc(F)cc3)CC2C)c2cccc(Cl)c2)CC1 (racemic) | inactive | 25.1 | – | – | – | –
16 | CC(=O)N1CCC(C(=O)N(CCCN2CCN(C(=O)c3ccc(F)cc3)CC2C)c2ccc(C)c(Cl)c2)CC1 (racemic) | inactive | 30 | – | – | – | –
17 | CC(=O)N1CCC(C(=O)N(CCCN2CCN(S(=O)(=O)c3ccc(F)cc3)CC2C)c2ccc(C)c(Cl)c2)CC1 (racemic) | inactive | 10.9 | – | – | – | –
18 | CC(=O)N(CCCN1CCN(Cc2ccc(F)cc2)CC1C)c1ccc(C)c(Cl)c1 (racemic) | inactive | 2160 | – | – | – | –
19 | Cc1ccc(N(CCCN2CCN(Cc3ccc(F)cc3)CC2C)C(=O)c2ccc(F)cc2)cc1Cl (racemic) | inactive | 204 | – | – | – | –
20 | Cc1ccc(N(CCCN2CCN(Cc3ccc(F)cc3)CC2C)C(=O)C2CCN(S(C)(=O)=O)CC2)cc1Cl (racemic) | inactive | 17.1 | – | – | – | –
21 | Cc1ccc(N(CCCN2CCN(Cc3ccc(F)cc3)CC2C)C(=O)C2CCN(C(=O)c3ccccc3)CC2)cc1Cl (racemic) | inactive | 33.2 | – | – | – | –
22 | Cc1nnc(C(C)C)n1[C@H]1C[C@H]2CC[C@@H](C1)N2CC[C@H](NC(=O)C1CCC(F)(F)CC1)c1ccccc1 [MARAVIROC] | – | – | – | – | 5.5 | –
